Assay results reported in ChEMBL document CHEMBL4392876, “Natural-Product-Inspired Compounds as Countermeasures against the Liver Carcinogen Aflatoxin B1” (J Nat Prod, 2019).
Active and inactive are the calls of the source. The rule behind the calls is not given here.

Legend:
HepG2 [1] = assay: Protection against AfB1-induced toxicity in human HepG2 cells assessed as live cell area at 50 uM measured after 48 hrs by calcein-AM/Hoechst 33342 staining based high-content imaging analysis relative to control; format: functional
HepG2 [2] = assay: Protection against AfB1-induced toxicity in human HepG2 cells assessed as live cell area at 0.5 uM measured after 48 hrs by calcein-AM/Hoechst 33342 staining based high-content imaging analysis relative to control; format: functional
HepG2 [3] = assay: Protection against AfB1-induced toxicity in human HepG2 cells assessed as increase in live cell area at >0.5 uM measured after 48 hrs by calcein-AM/Hoechst 33342 staining based high-content imaging analysis relative to control; format: functional
HepG2 [4] = assay: Protection against AfB1-induced toxicity in human HepG2 cells assessed as live cell area at 5 uM measured after 48 hrs by calcein-AM/Hoechst 33342 staining based high-content imaging analysis relative to control; format: functional
HepG2 [5] = assay: Protection against AfB1-induced toxicity in human HepG2 cells assessed as increase in live cell area at >5 uM measured after 48 hrs by calcein-AM/Hoechst 33342 staining based high-content imaging analysis relative to control; format: functional
HepG2 [6] = assay: Toxicity in human HepG2 cells measured after 48 hrs by calcein-AM/Hoechst 33342 staining based high-content imaging analysis; format: cell-based; settings: hepg2, 48 h
HepG2 [7] = assay: Protection against AfB1-induced toxicity in 3D-spheroids of human HepG2 cells assessed as live cell area at 10 uM measured after 3 days by calcein-AM/Hoechst 33342 staining based high-content imaging analysis relative to control; format: functional
Method in brief: (§1)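 HepG2 spheroids: 1000 cells/well in ultralow-attachment plates, grown 4 days to tight spheroids, then test compounds (10 μM) plus AfB1 in complete EMEM for 3 further days. Calcein AM/Hoechst staining and high-content imaging of viability and live spheroid size. Live cell area relative to DMSO vehicle-only spheroids; n = 3.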

HepG2 [8] = assay: Protection against AfB1-induced morphological changes in 3D-spheroids of human HepG2 cells up to 10 uM measured after 3 days by calcein-AM/Hoechst 33342 staining based microscopic analysis; format: functional, cell-based; method in brief: as §1
HepG2 [9] = assay: Protection against AfB1-induced toxicity in human HepG2 cells assessed as live cell area at 12.5 uM measured after 48 hrs by calcein-AM/Hoechst 33342 staining based high-content imaging analysis relative to control; format: functional
HepG2 [10] = assay: Protection against AfB1-induced toxicity in human HepG2 cells assessed as increase in live cell area at >12.5 uM measured after 48 hrs by calcein-AM/Hoechst 33342 staining based high-content imaging analysis relative to control; format: functional
HepG2 [11] = assay: Protection against AfB1-induced toxicity in human HepG2 cells assessed as increase in live cell area measured after 48 hrs by calcein-AM/Hoechst 33342 staining based high-content imaging analysis; format: functional
HepG2 [12] = assay: Increase in live cell area in human HepG2 cells measured after 48 hrs by calcein-AM/Hoechst 33342 staining based high-content imaging analysis; format: functional

COc1ccc(C(=O)c2ccc(OC)cc2O)c(O)c1
%max (HepG2 [1]): 53.9%

COc1cc(C(=O)c2ccccc2)ccc1O
%max (HepG2 [1]): 60.2%

Cc1cc(O)cc2oc(=O)c3c(O)cc(O)cc3c12 [ALTERNARIOL]
%max (HepG2 [2]): 15.2% | Activity (HepG2 [3]): inactive

COc1cc(O)cc(OC)c1
%max (HepG2 [4]): 37% | Activity (HepG2 [5]): inactive

COc1cc(C(O)c2ccccc2)ccc1O (centres undefined)
%max (HepG2 [1]): 41%

CC(C)c1nc(CN(C)C(=O)N[C@H](C(=O)N[C@@H](Cc2ccccc2)C[C@H](O)[C@H](Cc2ccccc2)NC(=O)OCc2cncs2)C(C)C)cs1 [RITONAVIR]
%max (HepG2 [2]): 72% | Activity (HepG2 [3]): inactive

COC1=C(O)c2c(O)cc(C)c3c(O)cc(O)c(c23)C1=O
%max (HepG2 [4]): 20.5% | Activity (HepG2 [5]): inactive

COc1cc(O)c2c(=O)oc3cc(O)cc(C)c3c2c1
%max (HepG2 [1]): 67% | Activity (HepG2 [6]): Non-Toxic | Activity (HepG2 [7]): 95% | Activity (HepG2 [8]): Active

COc1cc(OC)c2c(O)c3c(=O)cc(C)oc3cc2c1 [RUBROFUSARIN B]
%max (HepG2 [2]): 64.9% | Activity (HepG2 [3]): inactive | Activity (HepG2 [6]): Toxic

COc1ccc(C(=O)c2ccccc2)c(O)c1 [OXYBENZONE]
%max (HepG2 [9]): 61.6% | Activity (HepG2 [10]): inactive

COc1cc(O)c2c(=O)oc3cc(O)c(O)cc3c2c1
%max (HepG2 [1]): 65.7% | Activity (HepG2 [6]): Toxic

COc1cc(O)c2c(=O)c3ccccc3oc2c1
%max (HepG2 [4]): 63.9% | Activity (HepG2 [5]): inactive | Activity (HepG2 [6]): Toxic | Activity (HepG2 [7]): 72% | Activity (HepG2 [8]): Active

CC(=O)N[C@@H](CS)C(=O)O
Activity (HepG2 [11]): Active | Activity (HepG2 [12]): Active

COC(=O)c1cc(O)cc(OC)c1C(=O)c1c(O)cc(C)cc1OC
%max (HepG2 [1]): 68.3%

COc1ccc(C(=O)NCc2cccnc2)c(O)c1
%max (HepG2 [2]): 33.5% | Activity (HepG2 [3]): inactive

Cc1c(-c2cnccn2)ssc1=S
Activity (HepG2 [11]): Active | Activity (HepG2 [12]): Active
